FGF22 binding-1: binders of recombinant human FGF22 by thermal shift; Q9HCT0; SYPRO orange fluorescence; percent of sucrose octasulfate shift, DMSO zero; activity (Tm shift, normalised), % at 9.99 µM; actives 1.5% (n = 340,000); AID 651658;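 active = mean Tm shift, scaled 0 neutral to 100 positive control, at about 1.3% or above, every replicate too, limit read from the data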
Target sequence (Q9HCT0 whole entry, looked up): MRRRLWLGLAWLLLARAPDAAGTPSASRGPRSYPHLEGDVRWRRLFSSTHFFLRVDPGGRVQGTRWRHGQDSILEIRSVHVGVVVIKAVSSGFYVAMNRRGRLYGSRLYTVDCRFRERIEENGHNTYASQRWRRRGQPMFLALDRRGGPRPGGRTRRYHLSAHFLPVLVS
dFosB act: mouse delta FosB homodimer activation; AID 493131; P13346; actives 0.99% (n = 340,000); activation, % at 25 µM; purified delta FosB, TAMRA-CDK5 oligo fluorescence polarization; percent of positive-control signal above neutral wells;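 active = mean activation above about 17%, with every replicate also reaching it, limit read from the data, passing the limit was not always enough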
Target sequence (P13346 whole entry, looked up): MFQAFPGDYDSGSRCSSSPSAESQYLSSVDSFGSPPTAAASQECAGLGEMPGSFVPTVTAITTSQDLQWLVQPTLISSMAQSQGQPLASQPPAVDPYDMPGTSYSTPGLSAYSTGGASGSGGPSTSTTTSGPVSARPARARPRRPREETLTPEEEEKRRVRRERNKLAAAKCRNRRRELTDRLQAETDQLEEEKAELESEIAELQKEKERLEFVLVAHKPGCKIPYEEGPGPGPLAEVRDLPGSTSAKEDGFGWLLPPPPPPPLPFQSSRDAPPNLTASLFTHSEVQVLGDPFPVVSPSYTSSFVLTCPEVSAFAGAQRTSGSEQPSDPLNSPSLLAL
CFTR F508del cor: CFTR F508del correction in bronchial cells; CFBE cells, YFP halide quenching; stimulated with forskolin plus potentiator P3; % fluorescence drop versus neutral controls; activity (quench increase), % at 7.58 µM; actives 0.36% (n = 350,000); AID 720511;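 active = mean added fluorescence quench of at least 8% versus neutral control, with both replicates also reaching 8%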;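 note: cells transiently co-express mutant CFTR-F508del with the halide-sensitive YFP; corrector assay measuring rescue of mutant channel to the surface after 24 h compound exposure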
S100A4 inh HTS: S100A4-myosin IIA interaction inhibition; AID 652163; actives 0.14% (n = 360,000); inhibition, % at 10.7 µM; P26447; S100A4/TAMRA-MyoIIA peptide fluorescence polarization;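 active = mean inhibition of at least 70% across replicates, with every replicate also reaching that level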
Target sequence (P26447 whole entry, looked up): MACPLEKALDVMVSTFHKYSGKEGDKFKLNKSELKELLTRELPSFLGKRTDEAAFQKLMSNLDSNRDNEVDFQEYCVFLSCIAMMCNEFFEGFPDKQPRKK
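Material: S100A4 monomer (human). Medium: Calcium-containing HEPES buffer, pH 7.2. Probe or stimulus: labelled myosin peptide probe, 5 nM. Compound dosing: one concentration per compound. Timing: polarization read 5 min after assay mix addition, stable 5–60 min. Benchmarks: DMSO as neutral control, TFP as positive control.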
FGF22 binding-2: binds human FGF22 shifting its melting temperature | recombinant FGF22 thermal shift, SYPRO orange fluorescence | shares compounds with FGF22 binding-1 | actives 2% (n = 1,000) | AID 720646 | thermal shift activity, °C (ΔTm) at 38 µM;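 active = fitted rise in melting shift crosses a set limit at or below the top valid dose tested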
FGF22 TSA DP: FGF22 (human) binding by thermal shift; Thermal shift assay, SYPRO orange, melting temperature shift; AID 743017; 50 tested, under 10 active; Tm shift (activity), % at 38 µM; shares compounds with FGF22 binding-1;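 active = compounds whose fitted dose curve of melting temperature shift rises past a set threshold within the tested doses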
SYPRO no-protein: compound-only SYPRO artifact for FGF22 binders | shares compounds with FGF22 binding-1 | compound-only SYPRO orange thermal shift counter-screen, no protein | AC50, µM (titrated, usually from 38 µM) | actives 2% (n = 1,000);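 active = rising signal whose fitted curve reaches the 0.54 level within the top valid dose, showing a melting point, actives reach about 13 µM in these data; inactive = the rest, including activity in the opposite direction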; note: value is where the raw curve crosses a fixed level and not half-maximal
Active calls of the source: *; [ ] = dose if it differs, or a comment. A selection: hits, their analogues and other compounds. The true share with any hit is near 2.2%.

Screening CCS(=O)(=O)N1CC(=O)N2[C@H](CO)[C@@H](c3ccc(-c4ccccc4F)cc3)[C@@H]2C1 returned FGF22 binding-1 1.3*, CFTR F508del cor -4, S100A4 inh HTS -5, FGF22 binding-2 0.046 and SYPRO no-protein inactive.
Screening C[C@@H]1CN([C@H](C)CO)C(=O)c2cc(C3=CCCC3)cnc2O[C@@H]1CN(C)C(=O)C1CC1 returned CFTR F508del cor -1.
Screening CC(C)(CNCc1ccccc1)NS(=O)(=O)c1ccc(Cl)cc1 returned FGF22 binding-1 2.1*, dFosB act -6, CFTR F508del cor 0, S100A4 inh HTS 11, FGF22 binding-2 0.057 and SYPRO no-protein inactive.
For O=S(=O)(Nc1nnc(C(F)(F)F)s1)c1ccc(Cl)cc1 the results were FGF22 binding-1 2.6*, dFosB act 8, CFTR F508del cor 3, S100A4 inh HTS 6, FGF22 TSA DP 0 and SYPRO no-protein inactive.
Screening CS(=O)(=O)Nc1ccc2c(c1)[C@@H]1C[C@@H](CC(=O)N3CCOCC3)O[C@@H](CO)[C@@H]1O2 returned FGF22 binding-1 0, CFTR F508del cor 1 and S100A4 inh HTS -5.
`COC(=O)CN1C(=S)N(c2ccc(F)cc2)C(=O)C1CC(=O)Nc1ccc(OC)cc1` (configuration not stated) gave FGF22 binding-1 0, dFosB act -7, CFTR F508del cor 0 and S100A4 inh HTS -1.
N#C[C@H]1[C@@H](c2ccc(C#CCC3CCCC3)cc2)[C@H](CO)N1C(=O)CN1CCOCC1 was read as FGF22 binding-1 19*, CFTR F508del cor 2, S100A4 inh HTS -3, FGF22 binding-2 0.21[42 µM] and SYPRO no-protein inactive.
`Cc1ccc(NC(=O)c2ccc(OCc3c(C)noc3C)cc2)c(C)c1` gave FGF22 binding-1 1.6*, dFosB act -6, CFTR F508del cor 1, S100A4 inh HTS 2 and SYPRO no-protein inactive.
For CO[C@H](CN(C)S(=O)(=O)c1cccc(Cl)c1)[C@H](C)CN([C@H](C)CO)S(=O)(=O)c1cccc(Cl)c1 the results were FGF22 binding-1 2.0*, CFTR F508del cor -5, S100A4 inh HTS 12, FGF22 binding-2 -0.036[42 µM] and SYPRO no-protein inactive.
`COc1ccc(NC(=O)Nc2ccc3c(c2)[C@@H]2C[C@@H](CC(=O)N4CCOCC4)O[C@@H](CO)[C@@H]2O3)cc1` gave FGF22 binding-1 0 and CFTR F508del cor 0.
`C[C@@H]1CN([C@@H](C)CO)C(=O)c2cccc(NC(=O)Nc3ccccc3)c2O[C@@H]1CN(C)C` gave FGF22 binding-1 0, CFTR F508del cor -3 and S100A4 inh HTS -6.
Screening Cc1cc(C)n(-c2ccc(C(=O)Nc3ccc(S(=O)(=O)N(C)C)cc3)cc2)n1 returned FGF22 binding-1 1.5*, dFosB act -6, CFTR F508del cor 1, S100A4 inh HTS -7, FGF22 binding-2 -0.24 and SYPRO no-protein inactive.
CS(=O)(=O)c1ccc(C(=O)Nc2ccc(N3CCCC3)cc2)c(Cl)c1 was read as FGF22 binding-1 0, dFosB act 1, CFTR F508del cor 0 and S100A4 inh HTS 10.
`C[C@H](CO)N1C[C@H](C)[C@H](CN(C)Cc2ccc(-c3ccccc3)cc2)Oc2cc(C#CC(C)(C)O)ccc2S1(=O)=O` gave FGF22 binding-1 -1, CFTR F508del cor 5 and S100A4 inh HTS 3.
`C[C@H]1CN([C@@H](C)CO)C(=O)c2ccccc2-c2ccccc2CO[C@@H]1CN(C)Cc1ccc(C(=O)O)cc1` gave FGF22 binding-1 0, CFTR F508del cor -2 and S100A4 inh HTS 48.
For Cc1cccc(Nc2nc(N)c([N+](=O)[O-])c(N3CCN(C)CC3)n2)c1 the results were dFosB act -3.
`COC(=O)Cc1n[nH]c(=O)c2ccccc12` gave FGF22 binding-1 12*, dFosB act -8, CFTR F508del cor 0, S100A4 inh HTS 5, FGF22 binding-2 -0.025 and SYPRO no-protein inactive.
Screening Cc1nc2ccc(NC(=O)c3ccc(C)c(S(=O)(=O)N4CCOCC4)c3)cc2s1 returned FGF22 binding-1 1.6*, dFosB act -19, CFTR F508del cor 3, S100A4 inh HTS -16, FGF22 binding-2 0.043 and SYPRO no-protein inactive.
O=C(c1ccccn1)N1CCN(S(=O)(=O)c2ccc(F)cc2)CC1 was read as FGF22 binding-1 1, dFosB act 2, CFTR F508del cor 3 and S100A4 inh HTS -2.
For CCOC(=O)Cn1c2ccccc2n2nc(CCC(=O)O)c(=O)nc12 the results were FGF22 binding-1 19*, dFosB act -4, CFTR F508del cor 1, S100A4 inh HTS -1, FGF22 binding-2 0.081 and SYPRO no-protein inactive.
For O=S(=O)(c1cccc2cccnc12)N1CCN(Cc2ccccc2)CC1 the results were FGF22 binding-1 1.4*, dFosB act -6, CFTR F508del cor 6, S100A4 inh HTS -5, FGF22 binding-2 0.17 and SYPRO no-protein inactive.
`C[C@H]1CN([C@@H](C)CO)C(=O)Cc2cc(NC(=O)Nc3cccc4ccccc34)ccc2O[C@H]1CN(C)S(=O)(=O)c1cccs1` gave FGF22 binding-1 0 and CFTR F508del cor 0.
Screening C[C@H]1CN([C@@H](C)CO)C(=O)c2cc(NC(=O)c3ccncc3)ccc2O[C@@H]1CN(C)S(=O)(=O)c1cn(C)cn1 returned FGF22 binding-1 1.4*, CFTR F508del cor -1, S100A4 inh HTS 4, FGF22 binding-2 0.058 and SYPRO no-protein inactive.
For C[C@H]1CN([C@@H](C)CO)C(=O)c2cc(NS(C)(=O)=O)ccc2O[C@H]1CN(C)S(=O)(=O)c1cccs1 the results were FGF22 binding-1 -1, CFTR F508del cor 4 and S100A4 inh HTS -2.
`CN1C(=O)c2cc(NC(=O)c3cccc(F)c3)ccc2OC[C@@H]2O[C@H](CC(=O)NCc3ccccc3)CC[C@@H]21` gave FGF22 binding-1 2.2*, CFTR F508del cor 2, FGF22 binding-2 -0.46[42 µM] and SYPRO no-protein inactive.
For CCOC(=O)C1(Cc2ccccc2C)CCCN(C(=O)c2ccnn2C)C1 (configuration not stated) the results were dFosB act 0, CFTR F508del cor 1 and S100A4 inh HTS 1.
For O=Cc1cc(OCc2ccccc2)ccc1[B-](F)(F)F the results were FGF22 binding-1 1.5*, dFosB act 4, CFTR F508del cor -6, S100A4 inh HTS 1, FGF22 binding-2 0.012 and SYPRO no-protein inactive.
`O=C(Nc1cccn(Cc2c(Cl)cccc2Cl)c1=O)c1ccccc1Cl` gave dFosB act -8 and S100A4 inh HTS -1.

High-throughput results from PubChem.
